Assay results from different studies.
Compare with care: the assays were run in different laboratories.
Target: Serine/threonine-protein kinase Nek10 (NEK10, Homo sapiens, UniProt Q6ZWH5)
One construct used (Q6ZWH5 1-1172): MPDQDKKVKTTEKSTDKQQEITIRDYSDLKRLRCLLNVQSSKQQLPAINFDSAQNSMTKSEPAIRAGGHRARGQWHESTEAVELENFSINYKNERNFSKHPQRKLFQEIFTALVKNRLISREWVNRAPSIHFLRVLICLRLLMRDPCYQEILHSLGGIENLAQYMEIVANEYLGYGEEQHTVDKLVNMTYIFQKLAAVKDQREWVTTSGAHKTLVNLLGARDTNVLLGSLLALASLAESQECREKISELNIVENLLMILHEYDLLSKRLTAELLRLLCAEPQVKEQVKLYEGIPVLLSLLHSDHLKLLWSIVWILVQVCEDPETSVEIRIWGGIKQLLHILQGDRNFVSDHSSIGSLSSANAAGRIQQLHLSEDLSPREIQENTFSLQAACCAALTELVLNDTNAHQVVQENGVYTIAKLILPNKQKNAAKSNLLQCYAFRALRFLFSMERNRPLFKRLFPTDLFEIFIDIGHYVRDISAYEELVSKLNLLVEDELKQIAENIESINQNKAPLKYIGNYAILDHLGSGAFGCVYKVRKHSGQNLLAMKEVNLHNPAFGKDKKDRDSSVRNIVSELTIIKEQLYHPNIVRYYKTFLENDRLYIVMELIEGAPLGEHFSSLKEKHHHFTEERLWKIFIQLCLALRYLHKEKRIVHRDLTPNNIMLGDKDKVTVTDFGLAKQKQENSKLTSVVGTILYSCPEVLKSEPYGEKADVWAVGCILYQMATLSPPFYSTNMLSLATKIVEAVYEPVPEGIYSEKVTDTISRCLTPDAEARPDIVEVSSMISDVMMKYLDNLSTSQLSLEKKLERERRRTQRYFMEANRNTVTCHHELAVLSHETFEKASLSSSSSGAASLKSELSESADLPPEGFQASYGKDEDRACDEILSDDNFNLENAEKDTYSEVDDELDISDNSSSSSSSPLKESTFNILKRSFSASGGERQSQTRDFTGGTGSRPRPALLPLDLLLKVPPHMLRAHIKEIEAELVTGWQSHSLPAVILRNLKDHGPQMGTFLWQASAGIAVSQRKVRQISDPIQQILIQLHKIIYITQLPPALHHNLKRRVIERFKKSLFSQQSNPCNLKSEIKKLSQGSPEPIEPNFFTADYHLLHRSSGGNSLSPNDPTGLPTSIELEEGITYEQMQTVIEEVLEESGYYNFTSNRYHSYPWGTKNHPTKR

SMILES | assay | setting | remaining binding
O=C(Nc1c[nH]nc1C(=O)NC1CCNCC1)c1cc(F)cc(F)c1 | binding, competition with immobilised ligand | 1 µM | 100%
CNC(=O)c1ccc(Nc2ncc(C(F)(F)F)c(NCc3nccnc3N(C)S(C)(=O)=O)n2)cc1 | cell-free assay, competition with immobilised ligand | 0.1 µM | 100%
FC(F)(F)Oc1cccc(-c2cnc3ccc(-c4ccncc4)nn23)c1 | cell-free assay, competition with immobilised ligand | 5 µM | 28%
O=C(c1ccc(Nc2ncc(Cl)c(-c3cc4ccccc4s3)n2)cc1)N1CCC(N2CCCC2)CC1 | binding, competition with immobilised ligand | 1 µM | 74%
CC1CCCN1c1nccc(-c2cnn3ncccc23)n1 (stereo not drawn) | binding | 1 µM | 100%
COc1cnc(Nc2cccc(S(N)(=O)=O)c2)nc1N1CCN(c2ccccc2)C(=O)C1 | binding, competition with immobilised ligand | 1 µM | 90%
CS(=O)(=O)N1CCCC(NC(=O)[C@H](CCC2CCCCC2)NC(=O)c2ccc(CNC(=O)c3cnc4ccccn34)cc2)C1 (stereo partly drawn) | cell-free assay, competition with immobilised ligand | 0.1 µM | 100%
Nc1ncc2c(n1)-c1c([nH]c3ccc(C#CC4CC4)cc13)CCCC2 | binding, competition with immobilised ligand | 1 µM | 79%
CCOCCn1cc(C(=O)Nc2ccc(-n3nc(-c4cccnc4)cc3C(F)(F)F)cn2)ccc1=O | cell-free assay, competition with immobilised ligand | 1 µM | 94%
O=C(c1ccc(Nc2nccc(-c3cc4ccccc4s3)n2)cc1)N1CCC(N2CCCC2)CC1 | binding, competition with immobilised ligand | 1 µM | 43%
c1cnn2ncc(-c3ccnc(N4CCC45COC5)n3)c2c1 | binding | 1 µM | 98%
C[C@@H](c1ccc(-n2cnc3c(N)ncnc32)cc1)N1CCc2nn(C)c(Cc3ccccc3)c2C1=O | binding, competition with immobilised ligand | 0.1 µM | 80%
c1cncc(-c2cccc(Nc3nccc(NC4CCCCC4)n3)c2)c1 | binding, competition with immobilised ligand | 10 µM | 1.6%
COc1cccc(CNC(=O)c2nc3scc(COCc4ccc(C(=O)O)cc4)c3c(=O)[nH]2)c1 | cell-free assay, competition with immobilised ligand | 1 µM | 61.7%
CN(c1nccc(-c2cnn3ncccc23)n1)C1CC1 | binding | 1 µM | 100%
Nc1c(C(=O)NCc2ccc(C(=O)NCCCC3CCCCC3)cc2)cnn1-c1ccccc1 | cell-free assay, competition with immobilised ligand | 0.1 µM | 100%
O=C(NCCCN1CCOCC1)c1ccc(Nc2nccc(-c3cc4ccccc4s3)n2)cc1 | binding, competition with immobilised ligand | 1 µM | 59%
CN(C)c1nccc(-c2cnc3ncccn23)n1 | binding | 1 µM | 59%
